Assay results: ChEMBL document CHEMBL1138222, “9-Benzylidene-naphtho[2,3-b]thiophen-4-ones as novel antimicrotubule agents-synthesis, antiproliferative activity, and inhibition of tubulin polymerization” (J Med Chem, 2006)
Blank lines part the entries; values can stand above or below the compound they belong to. Activity calls are given as the source filed them. The calls are words filed in the database; no cut-off is given here.

Assays:
K562 [1] = experiment: Antiproliferative activity against human K562 cell line; format: functional, cell-based
Tubulin (Homo sapiens) [2] = target: T1, Tubulin (Homo sapiens) (UniProt P68371+Q9H4B7+P0DPH7+P68366+Q13509+Q71U36+P04350+Q3ZCM7+P07437+P68363+Q9BQE3+Q6PEY2+Q13885+Q9BVA1+Q9BUF5); experiment: Displacement of [3H]colchicine from tubulin by SPA assay; format: protein-complex assay
Tubulin (Homo sapiens) [3] = target: T1, Tubulin (Homo sapiens); experiment: Displacement of [3H]paclitaxel from tubulin by SPA assay; format: protein-complex assay
Tubulin = Tubulin (Sus scrofa, UniProt P02554+P02550); experiment: Inhibition of tubulin polymerization in porcine brain
[4] = Antiproliferative activity against KB/HeLa cells by XTT assay after 48 hrs; format: functional, cell-based; conditions: Homo sapiens
In short: (§1)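 Tumour cell lines were seeded at 1 × 10^3 to 8 × 10^4 cells/well for logarithmic growth and exposed to a concentration series for 48 h. Proliferation was read as cellular metabolic activity by XTT. IC50 came from dose-response curves by nonlinear regression, with at least two replicates.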

SK-OV-3 = experiment: Antiproliferative activity against SKOV3 cells by XTT assay after 48 hrs; format: functional, cell-based; conditions: Homo sapiens, SK-OV-3, 48 h; in short: as §1
SF-268 = experiment: Antiproliferative activity against SF268 cells by XTT assay after 48 hrs; format: functional, cell-based; conditions: Homo sapiens, SF-268, 48 h; in short: as §1
NCI-H460 = experiment: Antiproliferative activity against NCI-H460 cells by XTT assay after 48 hrs; format: functional, cell-based; conditions: Homo sapiens, NCI-H460, 48 h; in short: as §1
RKO [5] = experiment: Antiproliferative activity against RKO cells with ectopic-induced p27kip1-expression by XTT assay after 48 hrs; format: functional, cell-based; conditions: Homo sapiens
In short: (§2)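 RKO colon adenocarcinoma cells carry an ecdysone-inducible p27kip1 vector. On day 1 they were plated with 3 µM ponasterone A (induced, 2 × 10^4 cells/well) or without it (not induced, 6 × 10^3 cells/well) and held 24 h at 37 °C. Compound or DMSO control was then added for 48 h at 37 °C, followed by a standard XTT read-out.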

RKO [6] = experiment: Antiproliferative activity against RKO cells by XTT assay after 48 hrs; format: functional, cell-based; conditions: Homo sapiens; in short: as §2
MDR = experiment: Antiproliferative activity against LT12 MDR cells by XTT assay after 48 hrs; format: functional, cell-based; conditions: Rattus norvegicus; in short: as §1
L1210 [7] = experiment: Antiproliferative activity against L1210 cells by XTT assay after 48 hrs; format: functional, cell-based; conditions: Mus musculus, L1210, 48 h; in short: as §1
L1210 [8] = experiment: Antiproliferative activity against L1210 VCR cells by XTT assay after 48 hrs; format: functional, cell-based; conditions: Mus musculus, L1210, 48 h; in short: as §1
P388 [9] = experiment: Antiproliferative activity against P388 cells by XTT assay after 48 hrs; format: functional, cell-based; conditions: Mus musculus, P388, 48 h; in short: as §1
P388 [10] = experiment: Antiproliferative activity against P388 ADR cells by XTT assay after 48 hrs; format: functional, cell-based; conditions: Mus musculus, P388, 48 h; in short: as §1
cells = conditions: Rattus norvegicus, LT12, 48 h
[11] = Cell cycle arrest in KB/HeLa cells by accumulation at S phase at 31.6 nM; format: functional, cell-based; conditions: Homo sapiens
In short: (§3)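 Subconfluent KB/HeLa cells were treated with a concentration series for 24 h at 37 °C, then detached and fixed in 70% ethanol. DNA was stained with propidium iodide alongside RNase digestion and measured by flow cytometry. Phase fractions came from cell-cycle modelling software, and IC50 from nonlinear regression.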

[12] = Cell cycle arrest in KB/HeLa cells by accumulation at S phase at 100 nM; format: functional, cell-based; conditions: Homo sapiens; in short: as §3
[13] = Cell cycle arrest in KB/HeLa cells by accumulation at S phase at 316 nM; format: functional, cell-based; conditions: Homo sapiens; in short: as §3
[14] = Cell cycle arrest in KB/HeLa cells by accumulation at G2/M phase at 0.1 nM; format: functional, cell-based; conditions: Homo sapiens; in short: as §3
[15] = Cell cycle arrest in KB/HeLa cells by accumulation at G2/M phase at 0.3 nM; format: functional, cell-based; conditions: Homo sapiens; in short: as §3
[16] = Cell cycle arrest in KB/HeLa cells by accumulation at G2/M phase at 1 nM; format: functional, cell-based; conditions: Homo sapiens; in short: as §3
[17] = Cell cycle arrest in KB/HeLa cells by accumulation at G2/M phase at 3.16 nM; format: functional, cell-based; conditions: Homo sapiens
[18] = Cell cycle arrest in KB/HeLa cells by accumulation at G2/M phase at 10 nM; format: functional, cell-based; conditions: Homo sapiens; in short: as §3
[19] = Cell cycle arrest in KB/HeLa cells by accumulation at G2/M phase at 31.6 nM; format: functional, cell-based; conditions: Homo sapiens; in short: as §3
[20] = Cell cycle arrest in KB/HeLa cells by accumulation at G2/M phase at 100 nM; format: functional, cell-based; conditions: Homo sapiens; in short: as §3
[21] = Cell cycle arrest in KB/HeLa cells by accumulation at G2/M phase at 316 nM; format: functional, cell-based; conditions: Homo sapiens; in short: as §3
[22] = Cell cycle arrest in KB/HeLa cells by accumulation at G1 phase at 0.1 nM; format: functional, cell-based; conditions: Homo sapiens; in short: as §3
[23] = Cell cycle arrest in KB/HeLa cells by accumulation at G1 phase at 0.3 nM; format: functional, cell-based; conditions: Homo sapiens; in short: as §3
[24] = Cell cycle arrest in KB/HeLa cells by accumulation at G1 phase at 1 nM; format: functional, cell-based; conditions: Homo sapiens; in short: as §3
[25] = Cell cycle arrest in KB/HeLa cells by accumulation at G1 phase at 3.16 nM; format: functional, cell-based; conditions: Homo sapiens; in short: as §3
[26] = Cell cycle arrest in KB/HeLa cells by accumulation at G1 phase at 10 nM; format: functional, cell-based; conditions: Homo sapiens; in short: as §3
[27] = Cell cycle arrest in KB/HeLa cells by accumulation at G1 phase at 31.6 nM; format: functional, cell-based; conditions: Homo sapiens; in short: as §3
[28] = Cell cycle arrest in KB/HeLa cells by accumulation at G1 phase at 100 nM; format: functional, cell-based; conditions: Homo sapiens; in short: as §3
[29] = Cell cycle arrest in KB/HeLa cells by accumulation at G1 phase at 316 nM; format: functional, cell-based; conditions: Homo sapiens; in short: as §3
[30] = Cell cycle arrest in KB/HeLa cells by accumulation at G2/M phase; format: functional, cell-based; conditions: Homo sapiens; in short: as §3
K562 [31] = experiment: Cell cycle arrest in K562 cells by accumulation at G2/M phase at 0.03 uM; format: functional, Homo sapiens
In short: (§4)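 K562 leukaemia cells were exposed to compound for 24 h at 37 °C, pelleted, and washed in PBS. They were fixed in ice-cold 70% ethanol for 30 min at 4 °C. Staining was 30 min in the dark with propidium iodide (0.2 mg/mL) plus RNase (2 mg/mL) in PBS. DNA content was measured by flow cytometry with 488 nm argon laser excitation.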

K562 [32] = experiment: Cell cycle arrest in K562 cells by accumulation at G2/M phase at 0.06 uM; format: functional, Homo sapiens; in short: as §4
K562 [33] = experiment: Cell cycle arrest in K562 cells by accumulation at G2/M phase at 0.1 uM; format: functional, Homo sapiens; in short: as §4
P388 [34] = experiment: Inhibition of P388 cells growth subcutaneously implanted in CD2F1 mouse at 25 mg/kg, ip after 7 days; format: functional, organism-based; design: dose 25 mg/kg
In short: (§5)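 Female CD2F1 mice aged 5-6 weeks received ~1 mm3 P388 tumour fragments subcutaneously on day 0. Dosing was intraperitoneal at 0.1 mL/10 g on days 5, 12 and 19, at 100, 50 or 25 mg/kg; controls received DMSO vehicle. Body weight and subcutaneous tumour growth were recorded three times per week.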

P388 [35] = experiment: Inhibition of P388 cells growth subcutaneously implanted in CD2F1 mouse at 50 mg/kg, ip between 9 to 14 days; format: functional, organism-based; design: dose 50 mg/kg; in short: as §5
Mus musculus [36] = experiment: Increase in survival of CD2F1 mouse subcutaneously implanted with P388 cells at 100 mg/kg after 21 days; format: functional; conditions: route intraperitoneal
Mus musculus [37] = experiment: Increase in survival of CD2F1 mouse subcutaneously implanted with P388 cells at 50 mg/kg after 21 days; format: functional; conditions: route intraperitoneal
Mus musculus [38] = experiment: Increase in survival of CD2F1 mouse subcutaneously implanted with P388 cells at 25 mg/kg after 21 days; format: functional; conditions: route intraperitoneal
[39] = Cell cycle arrest in KB/HeLa cells by accumulation at S phase at 0.1 nM; format: functional, cell-based; conditions: Homo sapiens; in short: as §3
[40] = Cell cycle arrest in KB/HeLa cells by accumulation at S phase at 0.3 nM; format: functional, cell-based; conditions: Homo sapiens; in short: as §3
[41] = Cell cycle arrest in KB/HeLa cells by accumulation at S phase at 1 nM; format: functional, cell-based; conditions: Homo sapiens; in short: as §3
[42] = Cell cycle arrest in KB/HeLa cells by accumulation at S phase at 3.16 nM; format: functional, cell-based; conditions: Homo sapiens; in short: as §3
[43] = Cell cycle arrest in KB/HeLa cells by accumulation at S phase at 10 nM; format: functional, cell-based; conditions: Homo sapiens; in short: as §3

IC50 (K562 [1]): 80 nM
Activity (Tubulin (Homo sapiens) [2]): 0.29 µM
Activity (Tubulin (Homo sapiens) [3]): inactive
IC50 (Tubulin): 500 nM
IC50 (SK-OV-3): 40 nM
IC50 (NCI-H460): 280 nM
IC50 (L1210 [7]): 130 nM
IC50 (L1210 [8]): 170 nM
IC50 (P388 [9]): 140 nM
IC50 (P388 [10]): 160 nM
IC50 (cells): 180 nM
SMILES: COc1ccc(/C=C2/c3ccccc3C(=O)c3ccsc32)c(OC)c1O
IC50 [4]: 190 nM
IC50 (SF-268): 50 nM
IC50 (RKO [5]): > 9000 nM
IC50 (RKO [6]): 40 nM
IC50 (MDR): 190 nM

SMILES: COc1cc(/C=C2/c3ccccc3C(=O)c3ccsc32)cc(OC)c1O
Activity [11]: 26%
Activity [12]: 16.2%
Activity [13]: 9.8%
Activity [14]: 9.7%
Activity [15]: 9.1%
Activity [16]: 8.4%
Activity [17]: 9.2%
Activity [18]: 8.8%
Activity [19]: 8.6%
Activity [20]: 52.2%
Activity [21]: 89.5%
Activity [22]: 65.8%
Activity [23]: 65.6%
Activity [24]: 65.7%
Activity [25]: 66.3%
Activity [26]: 64.8%
Activity [27]: 65.4%
Activity [28]: 31.7%
Activity [29]: 0.8%
IC50 (K562 [1]): 50 nM
EC50 [30]: 98 nM
Activity (K562 [31]): 23%
Activity (K562 [32]): 55%
Activity (K562 [33]): 72%
Activity (Tubulin (Homo sapiens) [2]): 0.27 µM
Activity (Tubulin (Homo sapiens) [3]): inactive
Activity (P388 [34]): Active
Activity (P388 [35]): Active
IC50 (Tubulin): 380 nM
IC50 [4]: 50 nM
IC50 (SK-OV-3): 70 nM
IC50 (SF-268): 70 nM
IC50 (NCI-H460): 50 nM
IC50 (RKO [5]): > 9000 nM
IC50 (RKO [6]): 30 nM
IC50 (MDR): 170 nM
IC50 (L1210 [7]): 340 nM
IC50 (L1210 [8]): 680 nM
IC50 (P388 [9]): 50 nM
IC50 (P388 [10]): 220 nM
Activity (Mus musculus [36]): 106%
Activity (Mus musculus [37]): 111%
Activity (Mus musculus [38]): 83%
Activity [39]: 24.6%
Activity [40]: 25.3%
Activity [41]: 25.9%
Activity [42]: 24.5%
Activity [43]: 26.5%
IC50 (cells): 130 nM
